Published values from different studies.
Protocols differ between the studies behind these lines.
GRM2: Metabotropic glutamate receptor 2 (GRM2, Homo sapiens, UniProt Q14416)
ALPI: Intestinal-type alkaline phosphatase (ALPI, Bos taurus, UniProt P19111)
EPHX2: Bifunctional epoxide hydrolase 2 (EPHX2, Homo sapiens, UniProt P34913)
RET: Proto-oncogene tyrosine-protein kinase receptor Ret (RET, Homo sapiens, UniProt P07949)
Maob: Amine oxidase [flavin-containing] B (Maob, Rattus norvegicus, UniProt P19643)
LCK: Tyrosine-protein kinase Lck (LCK, Homo sapiens, UniProt P06239)
NMUR1: Neuromedin-U receptor 1 (NMUR1, Homo sapiens, UniProt Q9HB89)

`CN1CCN(c2ccc(Nc3ncc4cc(C#N)c(=O)n(C5CCCC5)c4n3)cc2)CC1` has an IC50 of 403 nM (MAP/microtubule affinity-regulating kinase 4 (MARK4, Homo sapiens, UniProt Q96L34); enzyme activity, inhibitor).
The IC50 of `COc1ccc(-c2cc(C(N)=O)ncc2OCc2cn(C)cn2)c(F)c1` is reported as 92 nM (GRM2; ion flux, antagonist).
With `O=C1NC2=C(C(=O)N(c3ccc(Cl)cc3)C2)C(c2ccccc2O)N1` (centres unmarked) the IC50 was 2940 nM (ALPI; enzyme activity, inhibitor, absorbance).
With `CCC(CC12CC3CC(CC(C3)C1)C2)NC(=O)Nc1ccccc1F` (centres unmarked) the IC50 was 631 nM (EPHX2; enzyme activity, inhibitor, fluorescence).
`Cc1ccc(C(=O)Nc2ccc(Oc3cc4cnn(C)c4cc3-c3cn[nH]c3)c(F)c2)c(=O)n1-c1ccc(F)cc1` has an IC50 of 590 nM (RET; enzyme activity, inhibitor).
`O=c1[nH]c2c(Br)cccc2n1C1CCN(S(=O)(=O)c2ccc(I)cc2)CC1` gave an IC50 of 14000 nM (N-glycosylase/DNA lyase (OGG1, Homo sapiens, UniProt O15527); enzyme activity, inhibitor).
The IC50 of `COc1ccc2cc(C=NN=C3CS(=O)(=O)N(C)c4ccccc43)c(Cl)nc2c1` is reported as 2220 nM (Maob; enzyme activity, inhibitor, fluorescence).
The IC50 of `COc1ccc(-c2cc(C(N)=O)ncc2OCc2cnc(OC)nc2)c(F)c1` is reported as 261 nM (GRM2; ion flux, antagonist).
For `Cc1cnc(-c2ccc(-c3ccc(NC(=O)Nc4c(F)cc(F)cc4F)cc3F)c3c2C(=O)NC3)[nH]1`, the IC50 was 0.7 nM (LCK; enzyme activity, inhibitor).
`O=C1N=C(Nc2ccccc2)S/C1=C\c1ccccc1OCc1cn(Cc2ccccc2Br)nn1` gave an IC50 of 37000 nM (Aldo-keto reductase family 1 member B1 (AKR1B1, Homo sapiens, UniProt P15121); enzyme activity, inhibitor, absorbance; pH 6.2).
`CC/C(=N\NC(=O)C(C)Nc1ccccc1)c1ccc(O)c(C)c1O` (centres unmarked) gave an IC50 of 4.09 nM (Serine/threonine-protein kinase LATS2 (LATS2, Homo sapiens, UniProt Q9NRM7); enzyme activity, inhibitor).
The IC50 of `O=C1NC2=C(C(=O)N(c3nc4ccccc4[nH]3)C2)C(c2ccc(O)cc2)N1` (centres unmarked) is reported as 11300 nM (ALPI; enzyme activity, inhibitor, absorbance).
With `CC(=NN=C1CS(=O)(=O)N(C)c2ccccc21)c1cc(Cl)sc1Cl` the IC50 was 2580 nM (Maob; enzyme activity, inhibitor, fluorescence).
With `CC(O)C(C)C(=O)N1CCC(NC(=O)Nc2ccc(OC(F)(F)F)c(F)c2)CC1` (centres unmarked) the IC50 was 0.1 nM (EPHX2; enzyme activity, inhibitor).
`CC(=NN=C1CS(=O)(=O)N(C)c2ccccc21)c1cc(C)cs1` gave an IC50 of 3830 nM (Maob; enzyme activity, inhibitor, fluorescence).
With `Nc1ncc2c(n1)-c1c([nH]c3ccc(C#CC4CC4)cc13)CCCC2` the IC50 was greater than 10000 nM (Phosphatidylinositol 5-phosphate 4-kinase type-2 gamma (PIP4K2C, Homo sapiens, UniProt Q8TBX8); target engagement in cells, BRET).
`CCN1CCN(Cc2ccc(NC(=O)Nc3ccc(Oc4cc(NC)ncn4)cc3)cc2C(F)(F)F)CC1` gave an IC50 of 40000 nM (Dual specificity mitogen-activated protein kinase kinase 4 (MAP2K4, Homo sapiens, UniProt P45985); enzyme activity, inhibitor, ADP detection).
`COc1ccc(-c2cc(C(N)=O)ncc2OCc2ccnc(OC)c2)c(F)c1` has an IC50 of 135 nM (GRM2; ion flux, antagonist).
For `CCCCCCCCN1CC2=C(C1=O)C(c1ccccc1O)NC(=O)N2` (centres unmarked), the IC50 was 8710 nM (ALPI; enzyme activity, inhibitor, absorbance).
The IC50 of `O=C(CCCCCCCCc1ccc(O)cc1)c1c(O)cccc1O` is reported as 18600 nM (EPHX2; enzyme activity, inhibitor, fluorescence).
`CNc1nc(C)nc(N[C@H]2CCC[C@@H](C(=O)NCc3ccc(C#N)cc3C(F)(F)F)C2)n1` gave an IC50 of 0.4 nM (EPHX2; enzyme activity, inhibitor).
The IC50 of `Cc1ccc2cc(C=NN=C3CS(=O)(=O)N(C)c4ccccc43)c(Cl)nc2c1` is reported as 1050 nM (Maob; enzyme activity, inhibitor, fluorescence).
`O=C(Nc1ccccc1)NC12CC3CC(CC(C3)C1)C2` has an IC50 of 16.5 nM (EPHX2; enzyme activity, inhibitor, fluorescence).
`COc1ccc(-c2cc(C(N)=O)ncc2OCc2ccnc(F)c2)c(F)c1` has an IC50 of 46 nM (GRM2; ion flux, antagonist).
`O=C(Cc1ccc(Nc2ncnc3[nH]ccc23)cc1)Nc1ccc(F)c(Cl)c1` has an IC50 of greater than 20000 nM (RET; enzyme activity, inhibitor, mobility shift).
With `O=C1NC2=C(C(=O)N(Cc3ccc(F)cc3)C2)C(c2ccc(O)cc2)N1` (centres unmarked) the IC50 was 4760 nM (ALPI; enzyme activity, inhibitor, absorbance).
`COc1ccc(-c2cc(C(N)=O)ncc2OCc2noc(C)n2)c(F)c1` gave an IC50 of 158 nM (GRM2; ion flux, antagonist).
The IC50 of `O=C1NC2=C(C(=O)N(Cc3ccccc3)C2)C(c2ccccc2O)N1` (centres unmarked) is reported as 7670 nM (ALPI; enzyme activity, inhibitor, absorbance).
`CC(C)C[C@H](NC(=O)[C@H](Cc1ccccc1)NC(=O)[C@@H](N)Cc1ccc(O)cc1)C(=O)N[C@@H](Cc1ccccc1)C(=O)N[C@@H](CCCNC(=N)N)C(=O)N1CCC[C@H]1C(=O)N[C@@H](CCCNC(=N)N)C(=O)N[C@@H](CC(N)=O)C(N)=O` gave an IC50 of 0.66 nM (NMUR1; ligand displacement, radioligand; cell membranes).
`CC12CC3CC(C1)CC(NC(=O)Nc1ccccc1F)(C3)C2` gave an IC50 of 1.5 nM (EPHX2; enzyme activity, inhibitor, fluorescence).
The IC50 of `COc1ccc(-c2cc(C(N)=O)ncc2OCc2ccn(C)n2)c(F)c1` is reported as 21 nM (GRM2; ion flux, antagonist).
The IC50 of `COc1ccc2c(Oc3ccc4c(C(=O)Nc5ccccc5N)cccc4c3)ccnc2c1` is reported as greater than 500 nM (LCK; enzyme activity, inhibitor).
The IC50 of `CC(=NN=C1CS(=O)(=O)N(C)c2ccccc21)c1sccc1C` is reported as 2380 nM (Maob; enzyme activity, inhibitor, fluorescence).
With `CNC(=O)c1cc2c(Oc3ccc(NC(=O)C4(C(=O)Nc5ccc(F)cc5)CC4)cc3)ccnc2cc1OC` the IC50 was 10 nM (Tyrosine-protein kinase Lck, phosphorylated (LCK, Homo sapiens, UniProt P06239); enzyme activity, inhibitor, radiometric).
With `Oc1c2ccccc2c2c3c(cccc13)N=N2` the IC50 was 736 nM (Tyrosine-protein kinase JAK2 (JAK2, Homo sapiens, UniProt O60674); enzyme activity, inhibitor).
`O=C1NC2=C(C(=O)N(c3ccc(F)cc3)C2)C(c2ccccc2O)N1` (centres unmarked) gave an IC50 of 6540 nM (ALPI; enzyme activity, inhibitor, absorbance).
For `CC(C)C[C@H](NC(=O)[C@H](Cc1ccccc1)NC(=O)[C@H](Cc1ccc(O)cc1)NC(=O)CNC(=O)[C@H](CCCNC(=N)N)NC(=O)[C@H](CO)NC(=O)[C@H](CCC(N)=O)NC(=O)[C@H](CO)NC(=O)[C@H](C)NC(=O)[C@H](Cc1ccccc1)NC(=O)[C@@H]1CCCN1C(=O)[C@H](CO)NC(=O)[C@H](CCC(N)=O)NC(=O)[C@H](Cc1ccccc1)NC(=O)[C@H](CCC(=O)O)NC(=O)[C@H](CCC(=O)O)NC(=O)[C@H](CC(=O)O)NC(=O)[C@@H](NC(=O)[C@H](CCCNC(=N)N)NC(=O)[C@@H](N)Cc1ccccc1)C(C)C)C(=O)N[C@@H](Cc1ccccc1)C(=O)N[C@@H](CCCNC(=N)N)C(=O)N1CCC[C@H]1C(=O)N[C@@H](CCCNC(=N)N)C(=O)N[C@@H](CC(N)=O)C(N)=O`, the IC50 was 0.11 nM (NMUR1; ligand displacement, radioligand; cell membranes).
The IC50 of `CC(C)(C)n1nc(-c2ccc3nc(OC4CC4)ccc3c2)c(C(N)=O)c1N` is reported as greater than 10000 nM (Mitogen-activated protein kinase kinase kinase 10 (MAP3K10, Homo sapiens, UniProt Q02779); cell-free assay).
